From ChEMBL document CHEMBL1944603, “An efficient synthesis of highly functionalized novel chromeno[4,3-b]pyrroles and indolizino[6,7-b]indoles as potent antimicrobial and antioxidant agents” (2012) come the findings set out here.

In brackets after ≈: the same amount, converted by molar mass.

One assay deals with Radical scavenging activity. In words: Antioxidant activity assessed as DPPH free radical scavenging activity at 50 ug by spectrophotometer. Type of assay: functional. In outline: (§1)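 DPPH radical scavenging measured spectrophotometrically by Blois's method at 50, 500 and 1000 µg. Absorbance read at 517 nm. Percent scavenging is the absorbance decrease at 517 nm relative to the absorbance of DPPH solution without test compound. L-ascorbic acid as standard.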
Regarding `COC(=O)[C@]12Cc3c([nH]c4ccccc34)[C@@H](c3ccc(OC)cc3)N1[C@@H]1c3ccccc3OC[C@@H]1C2`, the Activity is 28%.

The next assay has as its system Bacillus subtilis. Nature of the assay: Antimicrobial activity against Bacillus subtilis at 25 ug/ml by agar diffusion assay. Type of assay: functional. In outline: (§2)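 Agar diffusion assay in duplicate against the human bacterial pathogens; tetracycline as reference control.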
With `CN(C)[C@@H]1C(O)=C(C(N)=O)C(=O)[C@@]2(O)C(O)=C3C(=O)c4c(O)cccc4[C@@](C)(O)[C@H]3C[C@@H]12` [TETRACYCLINE], the inhibition zone (IZ) was 15 mm.

Consider `COC(=O)[C@]12Cc3c([nH]c4ccccc34)[C@@H](c3ccc(OC)cc3)N1[C@@H]1c3ccccc3OC[C@@H]1C2`, for which the inhibition zone (IZ) was 8 mm.

Another assay relates to Bacillus subtilis. In words: Antimicrobial activity against Bacillus subtilis at 50 ug/ml by agar diffusion assay. The class given is functional. In outline:
as §2
The compound `CN(C)[C@@H]1C(O)=C(C(N)=O)C(=O)[C@@]2(O)C(O)=C3C(=O)c4c(O)cccc4[C@@](C)(O)[C@H]3C[C@@H]12` [TETRACYCLINE] displayed an inhibition zone (IZ) of 24 mm.

In the case of `COC(=O)[C@]12Cc3c([nH]c4ccccc34)[C@@H](c3ccc(OC)cc3)N1[C@@H]1c3ccccc3OC[C@@H]1C2`, the inhibition zone (IZ) worked out at 11 mm.

For a further assay, the system named is Bacillus subtilis. Nature of the assay: Antimicrobial activity against Bacillus subtilis at 75 ug/ml by agar diffusion assay. The class given is functional. The method in brief:
as §2
`CN(C)[C@@H]1C(O)=C(C(N)=O)C(=O)[C@@]2(O)C(O)=C3C(=O)c4c(O)cccc4[C@@](C)(O)[C@H]3C[C@@H]12` [TETRACYCLINE]: the inhibition zone (IZ) worked out at 29 mm.

For the compound `COC(=O)[C@]12Cc3c([nH]c4ccccc34)[C@@H](c3ccc(OC)cc3)N1[C@@H]1c3ccccc3OC[C@@H]1C2`, the inhibition zone (IZ) amounted to 18 mm.

In the next assay the test system is Bacillus subtilis. Nature of the assay: Antimicrobial activity against Bacillus subtilis at 100 ug/ml by agar diffusion assay. The class given is functional. The method in brief:
as §2
As for `CN(C)[C@@H]1C(O)=C(C(N)=O)C(=O)[C@@]2(O)C(O)=C3C(=O)c4c(O)cccc4[C@@](C)(O)[C@H]3C[C@@H]12` [TETRACYCLINE], the inhibition zone (IZ) is over 40 mm.

`COC(=O)[C@]12Cc3c([nH]c4ccccc34)[C@@H](c3ccc(OC)cc3)N1[C@@H]1c3ccccc3OC[C@@H]1C2`: the inhibition zone (IZ) is 19 mm.

Another assay relates to Staphylococcus aureus. Nature of the assay: Antimicrobial activity against Staphylococcus aureus at 25 ug/ml by agar diffusion assay. Type of assay: functional. In outline:
as §2
As to `CN(C)[C@@H]1C(O)=C(C(N)=O)C(=O)[C@@]2(O)C(O)=C3C(=O)c4c(O)cccc4[C@@](C)(O)[C@H]3C[C@@H]12` [TETRACYCLINE], the inhibition zone (IZ) came out at 22 mm.

A further assay deals with Staphylococcus aureus. In words: Antimicrobial activity against Staphylococcus aureus at 50 ug/ml by agar diffusion assay. The class given is functional. In outline: as §2
`CN(C)[C@@H]1C(O)=C(C(N)=O)C(=O)[C@@]2(O)C(O)=C3C(=O)c4c(O)cccc4[C@@](C)(O)[C@H]3C[C@@H]12` [TETRACYCLINE] returned an inhibition zone (IZ) of 24 mm.

Compound `COC(=O)[C@]12Cc3c([nH]c4ccccc34)[C@@H](c3ccc(OC)cc3)N1[C@@H]1c3ccccc3OC[C@@H]1C2` showed an inhibition zone (IZ) of 12 mm.

The test system of the next assay is Staphylococcus aureus. Nature of the assay: Antimicrobial activity against Staphylococcus aureus at 75 ug/ml by agar diffusion assay. The class given is functional. In outline:
as §2
For the compound `CN(C)[C@@H]1C(O)=C(C(N)=O)C(=O)[C@@]2(O)C(O)=C3C(=O)c4c(O)cccc4[C@@](C)(O)[C@H]3C[C@@H]12` [TETRACYCLINE], the inhibition zone (IZ) was 29 mm.

As for `COC(=O)[C@]12Cc3c([nH]c4ccccc34)[C@@H](c3ccc(OC)cc3)N1[C@@H]1c3ccccc3OC[C@@H]1C2`, the inhibition zone (IZ) stood at 16 mm.

A further assay has as its system Staphylococcus aureus. Nature of the assay: Antimicrobial activity against Staphylococcus aureus at 100 ug/ml by agar diffusion assay. The class given is functional. The method in brief: as §2
Regarding `CN(C)[C@@H]1C(O)=C(C(N)=O)C(=O)[C@@]2(O)C(O)=C3C(=O)c4c(O)cccc4[C@@](C)(O)[C@H]3C[C@@H]12` [TETRACYCLINE], the inhibition zone (IZ) was over 40 mm.

Compound `COC(=O)[C@]12Cc3c([nH]c4ccccc34)[C@@H](c3ccc(OC)cc3)N1[C@@H]1c3ccccc3OC[C@@H]1C2` yielded an inhibition zone (IZ) of 18 mm.

The subject of another assay is Pseudomonas aeruginosa. In words: Antimicrobial activity against Pseudomonas aeruginosa at 25 ug/ml by agar diffusion assay. Type of assay: functional. In outline:
as §2
`CN(C)[C@@H]1C(O)=C(C(N)=O)C(=O)[C@@]2(O)C(O)=C3C(=O)c4c(O)cccc4[C@@](C)(O)[C@H]3C[C@@H]12` [TETRACYCLINE] returned an inhibition zone (IZ) of 20 mm.

`COC(=O)[C@]12Cc3c([nH]c4ccccc34)[C@@H](c3ccc(OC)cc3)N1[C@@H]1c3ccccc3OC[C@@H]1C2` registered an inhibition zone (IZ) of 7 mm.

The next assay deals with Pseudomonas aeruginosa. In words: Antimicrobial activity against Pseudomonas aeruginosa at 50 ug/ml by agar diffusion assay. The class given is functional. The method in brief:
as §2
In turn, `CN(C)[C@@H]1C(O)=C(C(N)=O)C(=O)[C@@]2(O)C(O)=C3C(=O)c4c(O)cccc4[C@@](C)(O)[C@H]3C[C@@H]12` [TETRACYCLINE] yielded an inhibition zone (IZ) of 26 mm.

`COC(=O)[C@]12Cc3c([nH]c4ccccc34)[C@@H](c3ccc(OC)cc3)N1[C@@H]1c3ccccc3OC[C@@H]1C2` registered an inhibition zone (IZ) of 11 mm.

Another assay has as its system Pseudomonas aeruginosa. In words: Antimicrobial activity against Pseudomonas aeruginosa at 75 ug/ml by agar diffusion assay. Type of assay: functional. The method in brief:
as §2
`CN(C)[C@@H]1C(O)=C(C(N)=O)C(=O)[C@@]2(O)C(O)=C3C(=O)c4c(O)cccc4[C@@](C)(O)[C@H]3C[C@@H]12` [TETRACYCLINE] gave an inhibition zone (IZ) of 28 mm.

In turn, `COC(=O)[C@]12Cc3c([nH]c4ccccc34)[C@@H](c3ccc(OC)cc3)N1[C@@H]1c3ccccc3OC[C@@H]1C2` yielded an inhibition zone (IZ) of 15 mm.

Another assay concerns Pseudomonas aeruginosa. Nature of the assay: Antimicrobial activity against Pseudomonas aeruginosa at 100 ug/ml by agar diffusion assay. The class given is functional. The method in brief: as §2
Regarding `CN(C)[C@@H]1C(O)=C(C(N)=O)C(=O)[C@@]2(O)C(O)=C3C(=O)c4c(O)cccc4[C@@](C)(O)[C@H]3C[C@@H]12` [TETRACYCLINE], the inhibition zone (IZ) was over 40 mm.

As to `COC(=O)[C@]12Cc3c([nH]c4ccccc34)[C@@H](c3ccc(OC)cc3)N1[C@@H]1c3ccccc3OC[C@@H]1C2`, the inhibition zone (IZ) was determined as 20 mm.

Another assay has as its system Klebsiella pneumoniae. In words: Antimicrobial activity against Klebsiella pneumoniae at 25 ug/ml by agar diffusion assay. Type of assay: functional. The method in brief:
as §2
On to `CN(C)[C@@H]1C(O)=C(C(N)=O)C(=O)[C@@]2(O)C(O)=C3C(=O)c4c(O)cccc4[C@@](C)(O)[C@H]3C[C@@H]12` [TETRACYCLINE], for which the inhibition zone (IZ) is 18 mm.

In turn, `COC(=O)[C@]12Cc3c([nH]c4ccccc34)[C@@H](c3ccc(OC)cc3)N1[C@@H]1c3ccccc3OC[C@@H]1C2` registered an inhibition zone (IZ) of 8 mm.

A further assay has as its system Klebsiella pneumoniae. Nature of the assay: Antimicrobial activity against Klebsiella pneumoniae at 50 ug/ml by agar diffusion assay. The class given is functional. The method in brief:
as §2
Regarding `CN(C)[C@@H]1C(O)=C(C(N)=O)C(=O)[C@@]2(O)C(O)=C3C(=O)c4c(O)cccc4[C@@](C)(O)[C@H]3C[C@@H]12` [TETRACYCLINE], the inhibition zone (IZ) turned out to be 22 mm.

Regarding `COC(=O)[C@]12Cc3c([nH]c4ccccc34)[C@@H](c3ccc(OC)cc3)N1[C@@H]1c3ccccc3OC[C@@H]1C2`, the inhibition zone (IZ) is 11 mm.

A further assay deals with Klebsiella pneumoniae. In words: Antimicrobial activity against Klebsiella pneumoniae at 75 ug/ml by agar diffusion assay. Type of assay: functional. The method in brief: as §2
As to `CN(C)[C@@H]1C(O)=C(C(N)=O)C(=O)[C@@]2(O)C(O)=C3C(=O)c4c(O)cccc4[C@@](C)(O)[C@H]3C[C@@H]12` [TETRACYCLINE], the inhibition zone (IZ) was determined as 28 mm.

Regarding `COC(=O)[C@]12Cc3c([nH]c4ccccc34)[C@@H](c3ccc(OC)cc3)N1[C@@H]1c3ccccc3OC[C@@H]1C2`, the inhibition zone (IZ) stood at 19 mm.

A further assay has as its system Klebsiella pneumoniae. In words: Antimicrobial activity against Klebsiella pneumoniae at 100 ug/ml by agar diffusion assay. The class given is functional. The method in brief: as §2
`CN(C)[C@@H]1C(O)=C(C(N)=O)C(=O)[C@@]2(O)C(O)=C3C(=O)c4c(O)cccc4[C@@](C)(O)[C@H]3C[C@@H]12` [TETRACYCLINE]: the inhibition zone (IZ) is over 40 mm.

For `COC(=O)[C@]12Cc3c([nH]c4ccccc34)[C@@H](c3ccc(OC)cc3)N1[C@@H]1c3ccccc3OC[C@@H]1C2`, the inhibition zone (IZ) was 20 mm.

The next assay deals with Fusarium oxysporum. In words: Antifungal activity against Fusarium oxysporum. The class given is functional. The method in brief: (§3)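 Agar diffusion assay in duplicate against the plant fungal pathogens; read-out as minimum inhibitory concentration (MIC); carbendazim as reference control.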
`COC(=O)Nc1nc2ccccc2[nH]1` [CARBENDAZIM] came in with an MIC of 20 µg/mL (≈ 105 µM).

`COC(=O)[C@]12Cc3c([nH]c4ccccc34)[C@@H](c3ccc(OC)cc3)N1[C@@H]1c3ccccc3OC[C@@H]1C2` returned an MIC of 35 µg/mL (≈ 72.8 µM).

The subject of another assay is Macrophomina phaseolina. Nature of the assay: Antifungal activity against Macrophomina phaseolina. The class given is functional. In outline:
as §3
On to `COC(=O)Nc1nc2ccccc2[nH]1` [CARBENDAZIM], for which the MIC stood at 15 µg/mL (≈ 78.5 µM).

On to `COC(=O)[C@]12Cc3c([nH]c4ccccc34)[C@@H](c3ccc(OC)cc3)N1[C@@H]1c3ccccc3OC[C@@H]1C2`, for which the minimal inhibitory concentration (MIC) was 50 µg/mL (≈ 104 µM).

The test system of a further assay is Radical scavenging activity. In words: Antioxidant activity assessed as DPPH free radical scavenging activity at 500 ug by spectrophotometer. The class given is functional. The method in brief:
as §1
`COC(=O)[C@]12Cc3c([nH]c4ccccc34)[C@@H](c3ccc(OC)cc3)N1[C@@H]1c3ccccc3OC[C@@H]1C2`: the Activity is 50%.

For the next assay, the system named is Radical scavenging activity. In words: Antioxidant activity assessed as DPPH free radical scavenging activity at 1000 ug by spectrophotometer. The class given is functional. In outline: as §1
For the compound `COC(=O)[C@]12Cc3c([nH]c4ccccc34)[C@@H](c3ccc(OC)cc3)N1[C@@H]1c3ccccc3OC[C@@H]1C2`, the Activity was determined as 68%.
